From PubChem
In the library only some 3.9% were active in any assay of this set; here they are far more common.
Jurkat NFkB inh = inhibitors of induced NF-kB luciferase reporter, primary screen, TCR NF-kB activation inhibitor project, cell-based, luminescence, uHTS; actives 0.53% (n = 330,000); inhibition, % at 4 µM; Jurkat, PMA/ionomycin-induced NF-kB luciferase reporter; AID 435003, 2010; in the data active = inhibition above about 50%
697 NFkB inh = inhibitors of PMA/ionomycin-induced NF-kB reporter, 697 cells, primary screen, B-cell NF-kB inhibitor project, cell-based, luminescence, uHTS; 697 B-cell NF-kB luciferase reporter, 16 h; inhibition, % at 4 µM; actives 0.33% (n = 330,000); in the data active = inhibition above about 35%
Gli-Sufu block = Gli-Sufu pathway antagonists, primary screen, luciferase luminescence, Sufu-KO-LIGHT cells, uHTS; inhibition, % at 5 µM; actives 0.74% (n = 340,000); Sufu-KO-LIGHT fibroblasts, Gli luciferase reporter luminescence;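 active = inhibition above about 55%, limit read from the data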;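 note: 0% = DMSO-treated cells and 100% = wells with medium but no cells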
XBP1 UPR activ = activators of adaptive XBP1 UPR arm, primary screen, cell-based, CHO-XBP1 luciferase reporter, luminescence, uHTS; IRE1-XBP1 UPR activation; percent of tunicamycin response, DMSO as zero; activation, % at 20 µM; actives 0.33% (n = 330,000); AID 463104, 2010;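 active = versus positive control, 20 µM dose yields 30% or more activation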;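 note: 100% = tunicamycin at 10 µg/mL and 0% = DMSO only wells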
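Material: CHO cell line with stable XBP1 luciferase reporter; schedule: 16-18 h cell attachment at 37 °C, then 6 h compound exposure; signal: glow luminescence from Steady-Glo reagent; medium: serum-containing F12 medium, 10% FBS; benchmarks: tunicamycin 10 µg/mL and vehicle-only wells; read-out: percent activation relative to tunicamycin reference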
CHOP inhibitor = inhibitors of CHOP promoter induction, primary screen, cell-based, unfolded protein response, luciferase reporter; CHO-K1 CHOP-promoter luciferase, tunicamycin-induced, 15-18 h; inhibition, % at 10 µM; actives 3.8% (n = 220,000);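 active = compounds that reduced the stress-induced luciferase reporter signal by more than about 70% of percent inhibition, limit read from the data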;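 note: 0% = tunicamycin plus vehicle and 100% = wells without tunicamycin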
UPR CHOP act = activators of apoptotic CHOP UPR arm, primary screen, cell-based, CHO-CHOP luciferase reporter, luminescence, uHTS. UPR activation; percent of tunicamycin response over DMSO baseline. activation, % at 10 µM. actives 0.34% (n = 330,000). AID 449763, 2010;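 active = at 10 µM dose, activation of 40% or more, normalized to positive control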;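 note: 100% = tunicamycin at 10 µg/mL and 0% = DMSO alone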
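Assay system: CHO cells with stable CHOP pathway luciferase reporter; Buffer or medium: F12 plus 10% serum; Times: 16-18 h cell attachment, then 6 h compound exposure, 37 °C; Signal: luciferase luminescence; Read-out basis: percent activation relative to tunicamycin control; Control set: tunicamycin high control, DMSO low control.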
Active calls of the source: *; · = not tested or not shown.

SMILES	Jurkat NFkB inh	697 NFkB inh	Gli-Sufu block	XBP1 UPR activ	CHOP inhibitor	UPR CHOP act
CC(C)CC(=O)OCC(=O)Nc1ccccc1Sc1ccccc1	0	-5	3	2	84*	0
O=C(OCCC12CC3CC(CC(C3)C1)C2)c1ccc(NCc2cc(O)ccc2O)cc1	·	·	82*	·	·	·
Cc1cc2c(s1)c1cnn(CC(=O)NCCc3ccccc3)c(=O)c1n2C	5	5	1	-4	87*	-1
COc1cccc(NC(=O)CSc2nc3c(sc4ccccc43)c(=O)n2CCCN2CCCC2)c1	-26	-36	32	5	·	6
COc1ccc(Cn2ccnc2SCC(=O)Nc2nnc(C)s2)cc1	11	1	-3	1	·	4
CSc1nnc(-c2ccc(S(=O)(=O)N3CCOCC3)cc2)n1C	-6	7	-8	-1	·	-1
Cc1ccc(S(=O)(=O)N2CCCCC2)cc1NC(=O)COC(=O)c1cccn1C	8	-2	1	-3	·	0
O=c1[nH]n2c(=O)c3c([nH]c2c1N=Nc1cccc(Cl)c1)CCCC3	-1	8	-15	-3	-7	-1
CC(C)c1ccccc1N=C1SCCCN1C(=O)c1cccc(N2C(=O)CCC2=O)c1	-5	-14	2	1	·	17
Cn1c(=O)oc2cc(S(=O)(=O)N3CCC(C(=O)NCc4cccs4)CC3)ccc21	9	7	-3	-2	75*	-1
O=C(Cn1c2ccc(F)cc2c2nc3n(c(=O)c21)CCS3)Nc1ccccc1C(F)(F)F	-6	9	5	-1	78*	0
CC(O)CNc1nc2sc3c(c2c(=O)n1CCc1ccccc1)CCCCC3 (centres undefined)	-30	-15	-12	2	91*	4
CN(C)S(=O)(=O)c1cccc(NC(=O)c2ccc(S(=O)(=O)N3CCCC3)cc2)c1	-29	-15	7	-4	·	-1
COc1ccccc1NC(=O)Cn1nnc(-c2ccccc2NC(=O)c2cnccn2)n1	1	-10	5	3	90*	2
O=C1CN(C(=O)c2ccc(Br)o2)C(c2ccccc2)c2cc(Cl)ccc2N1 (centres undefined)	-11	4	4	0	84*	-1
Cc1ccc2nc(-c3ccccc3)cn2c1	46	-7	18	-17	76*	-11
CC1(c2ccc3c(c2)OCCO3)NC(=O)N(CC(=O)Nc2c(F)cccc2F)C1=O (centres undefined)	6	14	-1	-1	·	0
NC(=O)CC(NC(=O)Cc1ccc(Br)cc1)c1ccc(NC2CCCCCCC2)c([N+](=O)[O-])c1 (centres undefined)	·	·	-8	·	·	·
C=C(C)C1CC=C(C)/C(=N\NC(=O)CCC(=O)Nc2ccc(C)c(C)c2)C1 (centres undefined)	0	19	-5	-1	77*	3
COc1ccc(CN(C)C(=O)Cn2cnc3c(OCc4ccccc4)ncnc32)cc1OC	5	-14	6	-3	·	0
Cc1nn(Cc2ccccc2)c(C)c1NC(=O)CCCn1nc(C)c([N+](=O)[O-])c1C	-2	5	-7	-2	15	0
CCn1c(Cc2ccc(OC)cc2)nnc1SCC(=O)Nc1nc2ccccc2s1	6	0	-11	2	83*	-1
CCc1ccc(C(=O)C[n+]2cccc3cc(OC)ccc32)cc1	23	0	38	-3	·	0
COc1ccccc1OCCCCN1CCN(C(c2ccccc2)c2ccccc2)CC1	6	17	9	0	86*	-1
COc1ccc(/C=N/NC(=O)Cc2csc(Nc3cccc(C(F)(F)F)c3)n2)c(OC)c1	-2	11	4	-9	95*	-1
SMILES	Jurkat NFkB inh	697 NFkB inh	Gli-Sufu block	XBP1 UPR activ	CHOP inhibitor	UPR CHOP act
CCCCCCP(=O)(O)c1ccccc1	6	7	5	-1	14	3
CC(C)c1ccc(NC(=O)C(=O)C2C(=O)Nc3ccccc32)cc1 (centres undefined)	5	-7	-17	1	74*	2
CCOc1ccc(NC(=O)Cn2nnc3c(cnn3-c3ccc(F)cc3)c2=O)cc1	5	-4	-8	2	72*	0
CN(C)S(=O)(=O)c1cccc(NC(=S)N/N=C/c2cc(Br)ccc2O)c1	32	-10	-5	3	72*	-1
Cc1c(CCC(C)C)c(=O)n2c([nH]c3ccccc32)c1C#N	13	-16	9	2	96*	0
CCc1ccc(/C=C2\SC(=S)N(CCCC(=O)Nc3nccs3)C2=O)cc1	9	27	50	-4	78*	1
CCOC(=O)N1CCC(NS(=O)(=O)c2ccc3c(c2)CCN3C(C)=O)CC1	2	-6	2	-1	73*	-1
COc1ccc(-c2cc(C(F)(F)F)nc(NC3CCCC3)n2)cc1OC	0	15	-1	7	73*	2
COc1ccc(-n2ncc3c(NCc4ccc5c(c4)OCO5)ncnc32)cc1	-38	-18	-48	7	49	4
COC(=O)c1cc(-c2ccc(Br)cc2)c2c(=O)n(C)c(=O)n(C)c2n1	3	12	12	-2	·	1
CCOc1cc(-c2nc(-c3ccccc3OC)no2)cc(OCC)c1OCC	1	10	3	1	76*	-1
COCCn1c(SCC(=O)Nc2ccc3[nH]c(=O)[nH]c3c2)nc2ccccc21	7	16	2	-3	·	0
O=C(N/N=C/c1cccnc1)c1ccc(NC(=O)C(c2ccccc2)c2ccccc2)cc1	-15	19	19	-3	78*	-1
O=C(NCCCn1ccnc1)/C(=C\c1cccnc1)NC(=O)c1ccco1	0	10	-3	0	-3	0
COc1ccc(-c2csc(Nc3ccc(S(=O)(=O)Nc4cc(OC)nc(OC)n4)cc3)n2)cc1	0	-6	16	0	89*	3
Cc1cc(C)n(-c2nnc(NCc3ccc(Cl)cc3)nn2)n1	17	13	1	2	28	1
C[C@H](CO)N1C[C@H](C)[C@@H](CN(C)S(=O)(=O)c2cccs2)Oc2ccc(NS(=O)(=O)c3ccccc3)cc2CC1=O	2	19	0	-3	·	-1
Cc1cccc(NC(=O)Cn2c(O)c(N=NC(=O)c3ccncc3)c3ccccc32)c1	-19	-15	5	-3	84*	1
